From the RNAGym collection of RNA variant scans (doi:10.1126/science.aae0568)
Fewer inactive variants are shown than the library holds.

B1: tRNA (parent)
chain: GUUCCGUUGGCGUAAUGGUAACGCGUCUCCCUCCUAAGGAGAAGACUGCGGGUUCGAGUCCCGUACGGAACG

Variants of: B1
Test: yeast fitness relative to wild type (ratio to wild type); higher = fitter; tRNA-Arg(CCU), competitive growth, 37 C, YPD
Summary of the method: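 The tRNA-Arg(CCU) gene variants were made by chemical synthesis with a 3% per-site mutation rate at 69 sites and inserted at the native genomic locus of Saccharomyces cerevisiae. After pooling, the strains were competed in YPD at 37°C for 24 hours in six parallel replicates. Gene amplicons from the start population and each end population were read by 100-nucleotide paired-end sequencing, and Darwinian fitness relative to wild type was taken from genotype frequency changes. Genotypes needed ≥ 100 starting reads, and estimates < 0.5 were set to 0.5.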

Variant | yeast fitness
C5G G25A U47C | 0.781
U7G A21G U53C A57C A69U | ≤ 0.5
A15U U53A G63A | ≤ 0.5
A14G A40C U59G C60G | ≤ 0.5
C27U C60A | 0.552
C5A G68C | 0.802
U19A C24G G52C U64G | 0.535
C27A G50C | 0.721
U2G U35A A40U A57U | ≤ 0.5
C5A G12A U35A A42G A65C C66A | 0.6
U13A C61A C62U C66U | ≤ 0.5
C22A U47A G48A | 0.505
C4G C29A U32A A45C A65C | ≤ 0.5
A40U A57C | 0.744
A14G U19A C34U | ≤ 0.5
U32A U35G A36U G38A U47C | ≤ 0.5
G6A U47C A57C | ≤ 0.5
C33G G41C | 0.58
A15C G17A U35A | ≤ 0.5
G58C C60G | 0.683
U13A A21U C22G U32C A42C G48C C55G | ≤ 0.5

Variant | yeast fitness
U7A C29G A70U | ≤ 0.5
C11A U16C C34G A65G G67A | ≤ 0.5
A15C U16C A37C A43C | ≤ 0.5
A20G A21C C30A G41C | 0.581
C31A A43U | 0.94
U16A A37U G56A A65U | ≤ 0.5
A14G A15G G44A | ≤ 0.5
C31G A36C C46G G51C | 0.597
U28A C66U G68A | ≤ 0.5
U2C A15C C55G A57C | 0.512
G23A C30A A43U | ≤ 0.5
U19G C29A | 0.56
A14C A20U C31A | ≤ 0.5
C5G G25A A42C G68U | ≤ 0.5
C4G A21C C22U C61U | ≤ 0.5
U26C U32A C34U G38C G51A A57C C66U | 0.66
C24A G58A A70G | 0.574
C34U G51A | 0.547
U8A C33A A40G | ≤ 0.5
C11A A15C C24G C61A A69C | ≤ 0.5
A14C U28A U54A C61G A69C | ≤ 0.5

Variant | yeast fitness
C5U C34U C49G G52C C55U C62G | ≤ 0.5
G6A A14G G48C | ≤ 0.5
U28C | 0.981
C4G A21G G50A | 0.718
C30A C34U | 0.752
C24G C55A A70C | ≤ 0.5
C30G U47C G63A G67A | ≤ 0.5
C5G A14U C24U C55G A70U | ≤ 0.5
C5U C33U A37C A42U U47C G52A U54C G67A | ≤ 0.5
G9C U28G C29U C49U U54A C55U A70C | ≤ 0.5
A57U G63A | 0.681
C24U G38C G52C | ≤ 0.5
C4A G9A C49A U53C | ≤ 0.5
G9A A57U A65C A69C | ≤ 0.5
C5G U19C U26A C55U | ≤ 0.5
U16A U19C G56A | 0.68
G10A C30U C33G U64C | 0.662
C5G G51U G67C | ≤ 0.5
C33A C46U C61G | ≤ 0.5
A20U A70U | 0.988
C5G A15C A42C | 0.584

Variant | yeast fitness
C4A U16G C22U G23U A42C G50C G63C G68C | 0.604
U8G C22U U26A G52A | ≤ 0.5
U7A G9C G17C A40U A65C | ≤ 0.5
C11G A37G G52C A70U | 0.57
G23A G38A G41C G50C C55G | 0.696
U16A C30U A40C | ≤ 0.5
G6A C29G U47C U59A | ≤ 0.5
C22U G25A A36G G51A C66U | ≤ 0.5
C4A U7C G41A C49A | 0.504
C55U U59A | 0.891
A21C G52C | 0.511
A20C A40U A43U A70U | ≤ 0.5
G9C C29G C34G C60G | 0.534
C5A C34G G58A G67A | ≤ 0.5
A21C A65U | 0.697
U2C U32A C46U | 0.603
C22U A40C C62U | 0.648
G17C C29U A37C G67A | 0.575
C4G C24U U32G A40U U64G | ≤ 0.5
C5A C24G | 0.621
G6A C11A A14C U19C G23A U32A A42C | 0.532
